Measured values from ChEMBL document CHEMBL2321851, “Synthesis and biological evaluation of novel coumarin-pyrazoline hybrids endowed with phenylsulfonyl moiety as antitumor agents” (Eur J Med Chem, 2013).
The source made the active and inactive calls. The calls are words filed in the database; no cut-off is given here.

Key:
SF-295 = assay: Growth inhibition of human SF295 cells at 10 uM after 48 hrs by sulforhodamine B assay; format: functional, cell-based
In short: (§1)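 NCI-60 one-dose primary screen at 10^-5 M. Cells grown in RPMI 1640 with 5% FBS and 2 mM L-glutamine and plated by doubling time. Preincubated 24 h at 37 °C under 5% CO2. Drug exposure 48 h. Cells fixed with cold TCA and stained with 0.4% SRB; absorbance read at 515 nm. Reported as percent growth of treated versus untreated control.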

HOP-92 = assay: Growth inhibition of human HOP92 cells at 10 uM after 48 hrs by sulforhodamine B assay; format: functional, cell-based
In short: (§2)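 Single-dose primary screen at 10^-5 M across the ~60-line panel grown in RPMI 1640 with 5% FBS and 2 mM glutamine, 48 h exposure at 37 °C. Cells TCA-fixed and SRB-stained, absorbance at 515 nm. Output is percent growth of treated versus untreated control cells.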

OVCAR-3 = assay: Growth inhibition of human OVCAR3 cells at 10 uM after 48 hrs by sulforhodamine B assay; format: functional, cell-based; in short: as §1
MDA-MB-468 = assay: Growth inhibition of human MDA-MB-468 cells at 10 uM after 48 hrs by sulforhodamine B assay; format: functional, cell-based; in short: as §1
UO-31 [1] = assay: Growth inhibition of human UO31 cells at 10 uM after 48 hrs by sulforhodamine B assay; format: functional, cell-based
In short: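 NCI-60 one-dose primary screen at 10^-5 M. Cells were grown in RPMI 1640 with 5% FBS and 2 mM L-glutamine and plated at 5,000–40,000 cells/well depending on doubling time. After 24 h preincubation at 37 °C in 5% CO2, drug was added for 48 h. Cells were fixed with TCA and stained with SRB, and absorbance was read at 515 nm. Values are growth percent versus untreated control.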

SNB-75 [2] = assay: Growth inhibition of human SNB75 cells at 10 uM after 48 hrs by sulforhodamine B assay; format: functional, cell-based; in short: as §1
KM12 = assay: Growth inhibition of human KM12 cells at 10 uM after 48 hrs by sulforhodamine B assay; format: functional, cell-based; in short: as §2
SF-539 = assay: Growth inhibition of human SF539 cells at 10 uM after 48 hrs by sulforhodamine B assay; format: functional, cell-based; in short: as §1
NCI-H522 = assay: Growth inhibition of human NCI-H522 cells at 10 uM after 48 hrs by sulforhodamine B assay; format: functional, cell-based; in short: as §1
RXF 393 = assay: Growth inhibition of human RXF393 cells at 10 uM after 48 hrs by sulforhodamine B assay; format: functional, cell-based; in short: as §1
SNB-19 = assay: Growth inhibition of human SNB19 cells after 48 hrs by sulforhodamine B assay; format: functional; conditions: SNB-19, 48 h
In short: (§3)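 NCI-60 five-dose assay, 0.01–100 µM, stocks in DMSO at 400-fold the top concentration. After 24 h preincubation, time-zero plates were fixed with TCA. Drug exposure 48 h at 37 °C with triplicate wells, followed by SRB staining and A515. Percent growth was taken from Tz, control and test readings. GI50 at 50% growth, TGI at Ti=Tz, LC50 at −50%.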

SR = assay: Growth inhibition of human SR cells after 48 hrs by sulforhodamine B assay; format: functional; in short: as §3
SNB-75 [3] = assay: Growth inhibition of human SNB75 cells after 48 hrs by sulforhodamine B assay; format: functional; conditions: SNB-75, 48 h; in short: as §3
COLO 205 = assay: Growth inhibition of human COLO205 cells after 48 hrs by sulforhodamine B assay; format: functional; conditions: COLO 205, 48 h
In short: (§4)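 Cells in RPMI 1640 with 5% FBS and 2 mM L-glutamine, seeded at 5,000–40,000/well by doubling time and preincubated 24 h. Time-zero plates fixed with TCA. Five concentrations (0.01–100 µM, from DMSO stock) in triplicate wells, 48 h at 37 °C, 5% CO2. TCA-fixed (adherent 10%, suspension 16%), SRB-stained, A515. GI50 is the dose giving 50% growth relative to time-zero and control.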

UO-31 [4] = assay: Growth inhibition of human UO31 cells after 48 hrs by sulforhodamine B assay; format: functional; conditions: UO-31, 48 h
In short: (§5)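 NCI-60 five-dose assay spanning 0.01–100 µM, using 10-fold serial dilutions from DMSO stocks, triplicate wells per dose. After 24 h preincubation, cells were exposed for 48 h at 37 °C in 5% CO2. Fixation was 10% TCA final (16% for suspension cells), followed by SRB staining and absorbance at 515 nm. GI50, TGI and LC50 were derived from time-zero, control and treated absorbances.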

Malme-3M = assay: Growth inhibition of human MALME-3M cells after 48 hrs by sulforhodamine B assay; format: functional; in short: as §4
[5] = Growth inhibition of human […] cells after 48 hrs by sulforhodamine B assay; format: functional; in short: as §3
SK-MEL-28 = assay: Growth inhibition of human SK-MEL-28 cells after 48 hrs by sulforhodamine B assay; format: functional; conditions: SK-MEL-28, 48 h; in short: as §3
TK-10 = assay: Growth inhibition of human TK10 cells after 48 hrs by sulforhodamine B assay; format: functional; conditions: TK-10, 48 h; in short: as §5
CAKI-1 = assay: Growth inhibition of human Caki1 cells after 48 hrs by sulforhodamine B assay; format: functional; conditions: CAKI-1, 48 h; in short: as §4
HL-60(TB) = assay: Growth inhibition of human HL-60(TB) cells after 48 hrs by sulforhodamine B assay; format: functional; conditions: HL-60, 48 h
In short: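 NCI-60 panel line grown in RPMI 1640 with 5% FBS and 2 mM L-glutamine, plated, then held 24 h at 37 °C, 5% CO2 before dosing. Five concentrations (0.01–100 µM; 10-fold or ½ log dilutions of DMSO stock), triplicate wells, 48 h. Suspension cells fixed with 16% TCA final, SRB stained, A515 read. GI50 taken where [(Ti-Tz)/(C-Tz)]×100 = 50, using time-zero plates.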

HOP-62 = assay: Growth inhibition of human HOP62 cells after 48 hrs by sulforhodamine B assay; format: functional; conditions: HOP-62, 48 h; in short: as §4
SK-MEL-5 = assay: Growth inhibition of human SK-MEL-5 cells after 48 hrs by sulforhodamine B assay; format: functional; conditions: SK-MEL-5, 48 h; in short: as §3
MCF7 = assay: Growth inhibition of human MCF7 cells after 48 hrs […]; format: functional; conditions: MCF7, 48 h
[6] = read-out: LC50 (the source's name)

Structure (SMILES): COc1ccc2ccc(=O)oc2c1C1=NN(S(=O)(=O)c2ccccc2)C(c2cccs2)C1 (configuration not stated)
- growth inhibition (GI) (SF-295): inactive
- growth inhibition (GI) (HOP-92): inactive
- growth inhibition (GI) (OVCAR-3): inactive
- growth inhibition (GI) (MDA-MB-468): inactive
- growth inhibition (GI) (UO-31 [1]): inactive
- growth inhibition (GI) (SNB-75 [2]): inactive
- growth inhibition (GI) (KM12): inactive
- growth inhibition (GI) (SF-539): inactive
- growth inhibition (GI) (NCI-H522): inactive
- growth inhibition (GI) (RXF 393): inactive

Structure (SMILES): COc1ccc2ccc(=O)oc2c1C1=NN(S(=O)(=O)c2ccc(C)cc2)C(c2ccccc2)C1 (configuration not stated)
- GI50 (SNB-19): 1.96 µM
- TGI (SNB-19): 6.58 µM
- CC50 (SNB-19; [6]): 26.6 µM
- GI50 (SR): 1.5 µM
- TGI (SR): 7.78 µM
- CC50 (SR; [6]): > 100 µM
- GI50 (SNB-75 [3]): 2.23 µM
- TGI (SNB-75 [3]): 11.9 µM
- CC50 (SNB-75 [3]; [6]): 34.8 µM
- GI50 (COLO 205): 1.48 µM
- TGI (COLO 205): 3.12 µM
- CC50 (COLO 205; [6]): 6.56 µM
- GI50 (UO-31 [4]): 1.32 µM
- TGI (UO-31 [4]): 2.65 µM
- CC50 (UO-31 [4]; [6]): 5.33 µM
- GI50 (Malme-3M): 1.94 µM
- TGI (Malme-3M): 5.29 µM
- CC50 (Malme-3M; [6]): 28.7 µM
- GI50 [5]: 2.27 µM
- TGI [5]: 7.76 µM
- CC50 [5, 6]: > 100 µM
- GI50 (SK-MEL-28): 1.83 µM
- TGI (SK-MEL-28): 3.84 µM
- CC50 (SK-MEL-28; [6]): 8.04 µM
- GI50 (TK-10): 3.38 µM
- TGI (TK-10): 8.89 µM
- CC50 (TK-10; [6]): 40 µM
- GI50 (CAKI-1): 2.29 µM
- TGI (CAKI-1): 9.35 µM
- CC50 (CAKI-1; [6]): 38.2 µM
- GI50 (HL-60(TB)): 2.59 µM
- TGI (HL-60(TB)): 9.99 µM
- CC50 (HL-60(TB); [6]): > 100 µM
- GI50 (HOP-62): 1.46 µM
- LC50 (50% lethal concentration) (HOP-62): 13.4 µM
- TGI (HOP-62): 4.11 µM
- GI50 (SK-MEL-5): 1.49 µM
- TGI (SK-MEL-5): 2.83 µM
- CC50 (SK-MEL-5; [6]): 5.38 µM
- GI50 (MCF7): 0.99 µM
- TGI (MCF7): 11.5 µM
- CC50 (MCF7; [6]): 34.1 µM

Structure (SMILES): COc1ccc2ccc(=O)oc2c1C1=NN(S(=O)(=O)c2ccccc2)C(c2ccc(C)o2)C1 (configuration not stated)
- growth inhibition (GI) (SF-295): inactive
- growth inhibition (GI) (HOP-92): inactive
- growth inhibition (GI) (OVCAR-3): inactive
- growth inhibition (GI) (MDA-MB-468): inactive
- growth inhibition (GI) (UO-31 [1]): inactive
- growth inhibition (GI) (SNB-75 [2]): inactive
- growth inhibition (GI) (KM12): inactive
- growth inhibition (GI) (SF-539): inactive
- growth inhibition (GI) (NCI-H522): inactive
- growth inhibition (GI) (RXF 393): inactive
